Read-outs that look alike come from different tables or passages of the source.
How the values were obtained:
[1] = target: T1, glucocorticoid receptor (GR) (Homo sapiens, UniProt P04150); experiment: GR antagonism assay; type: biochemical; settings: read-out: antagonism to GR
T1 sequence (P04150 1-777): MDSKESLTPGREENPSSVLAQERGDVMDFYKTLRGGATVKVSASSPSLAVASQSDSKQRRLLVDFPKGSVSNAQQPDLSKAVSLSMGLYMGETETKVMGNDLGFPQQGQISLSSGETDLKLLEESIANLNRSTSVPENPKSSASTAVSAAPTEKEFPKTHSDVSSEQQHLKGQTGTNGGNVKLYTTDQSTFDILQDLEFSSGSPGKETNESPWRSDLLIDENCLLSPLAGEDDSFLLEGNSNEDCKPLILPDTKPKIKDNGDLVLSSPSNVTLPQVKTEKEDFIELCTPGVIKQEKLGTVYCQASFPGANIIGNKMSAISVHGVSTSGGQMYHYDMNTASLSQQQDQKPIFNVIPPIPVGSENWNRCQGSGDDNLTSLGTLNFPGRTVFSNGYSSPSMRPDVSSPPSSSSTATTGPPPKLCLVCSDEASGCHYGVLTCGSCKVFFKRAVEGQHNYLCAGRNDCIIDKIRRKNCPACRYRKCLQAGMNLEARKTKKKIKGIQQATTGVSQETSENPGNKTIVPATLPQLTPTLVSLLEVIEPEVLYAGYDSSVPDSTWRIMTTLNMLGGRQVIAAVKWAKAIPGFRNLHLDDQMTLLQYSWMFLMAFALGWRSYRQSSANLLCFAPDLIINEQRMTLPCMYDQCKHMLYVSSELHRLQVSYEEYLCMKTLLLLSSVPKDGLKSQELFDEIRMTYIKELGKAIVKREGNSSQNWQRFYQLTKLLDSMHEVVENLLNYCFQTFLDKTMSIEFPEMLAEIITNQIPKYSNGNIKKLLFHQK

[2] = test system: MDA-MB-231 and BT-549 cells; settings: 72 h
CYP 2D6 = CYP 2D6 (Homo sapiens, UniProt P10635)
CYP 2D6, sequence (P10635 whole entry): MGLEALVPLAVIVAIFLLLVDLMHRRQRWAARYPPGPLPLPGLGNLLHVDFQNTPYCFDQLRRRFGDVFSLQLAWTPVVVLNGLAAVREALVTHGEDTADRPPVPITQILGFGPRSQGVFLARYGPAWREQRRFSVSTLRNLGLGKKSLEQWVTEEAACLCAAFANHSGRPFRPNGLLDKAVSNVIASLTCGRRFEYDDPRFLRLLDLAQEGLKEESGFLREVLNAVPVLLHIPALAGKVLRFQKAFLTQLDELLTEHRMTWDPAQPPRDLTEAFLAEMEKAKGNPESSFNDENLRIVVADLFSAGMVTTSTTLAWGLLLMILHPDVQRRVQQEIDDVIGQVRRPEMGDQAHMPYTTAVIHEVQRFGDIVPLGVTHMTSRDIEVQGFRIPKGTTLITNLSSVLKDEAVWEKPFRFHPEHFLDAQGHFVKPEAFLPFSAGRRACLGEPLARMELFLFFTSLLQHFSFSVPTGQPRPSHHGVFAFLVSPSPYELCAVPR

[3] = human
[4] = test system: ALDH+ (CSCs) and ALDH− (non CSCs) cells; experiment: Cell Titer-Glo viability of CSCs and non CSCs; type: cell-based, Human; settings: 3 days
[5] = test system: MDA-MB-231 xenograft tumors; experiment: MDA-MB-231 xenograft study; type: in vivo, athymic nude mice; settings: 5 mg/kg/day s.c. 3 days/week
[6] = human; remark: listed apart in the source
[7] = human; remark: listed apart in the source
GR = target: T2, GR (Homo sapiens, UniProt P04150); experiment: In vitro steroid receptor binding assays; settings: receptor binding studies (Fig. 1C)
T2 sequence (P04150 1-777): T1 sequence (P04150 1-777)

[8] = test system: TNBC cells (BT-549, SUM-159, MDA-MB-231, HCC1937, MDA-MB-468, HCC1806); experiment: MTT cell viability assay in TNBC cells; type: cell-based, Human; settings: read-out: IC50, cell viability of TNBC cells, 5 days
[9] = rats
BT-549 cells = experiment: MTT cell viability assay on BT-549 cells; type: cell-based, Human; settings: BT-549 model cells (Fig. 1B)
[10] = test system: STAT3-Luc reporter in BT-549 and MDA-MB-231 cells; experiment: STAT3-luc reporter gene assay; type: cell-based, Human; settings: BT-549, EC359 50 nM pretreatment 1 h
Procedure, shortened: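 MDA-MB-231 and BT-549 lines stably transduced with a STAT3-firefly luciferase reporter lentivirus were serum-starved for 24 h and pretreated with test compound (50 nM) for 1 h. They were then stimulated with LIF, CTF1, OSM or CNTF at indicated concentrations for 24 h. Lysates in passive lysis buffer were read by dual-luciferase luminescence; n=3.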

Recombinant human LIF = Recombinant human LIF (Homo sapiens, UniProt P15018); experiment: Surface plasmon resonance; type: binding; settings: SPR
Recombinant human LIF, sequence (P15018 23-202): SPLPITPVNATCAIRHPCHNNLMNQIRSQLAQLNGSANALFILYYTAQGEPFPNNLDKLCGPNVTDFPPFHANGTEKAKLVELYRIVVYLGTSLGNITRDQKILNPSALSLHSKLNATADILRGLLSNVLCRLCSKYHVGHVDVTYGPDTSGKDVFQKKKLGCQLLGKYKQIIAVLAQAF

[11] = test system: MDA-MB-231 and SUM-159 cells; experiment: Clonogenic survival assay; type: cell-based, Human; settings: EC359 20 nM
[12] = test system: LIFR downstream signaling in MDA-MB-231 and BT-549 cells; experiment: Western blotting of LIFR downstream signaling; type: cell-based, Human
Procedure, shortened: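 After 24 h serum starvation and 1 h pretreatment with test compound (100 nM), cells were stimulated for 10 min with LIF (MDA-MB-231, BT-549), or with OSM or CNTF at 10 ng (BT-549). For downstream kinases, cells were treated with 100 nM. Lysates were made in RIPA with protease/phosphatase inhibitors and blotted with ECL detection. p-STAT3 bands were quantified, normalized to total STAT3 and expressed as fold over control.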

[13] = test system: MDA-MB-231 and BT-549 cells; experiment: Annexin V/PI staining; type: cell-based, Human
[14] = intraperitoneal and oral dosing
TNBC PDX tumors = experiment: TNBC patient derived xenograft; type: in vivo, SCID mice; settings: 10 mg/kg/day s.c. 3 days/week
[15] = test system: MDA-MB-231 and BT-549 cells; experiment: Matrigel invasion chamber assay; type: cell-based, Human; settings: EC359 25 nM, 22 h
[16] = test system: salmonella typhimurium strains TA98, TA100, TA1535, TA1537 and E.coli combo; experiment: Ames test; settings: with and without metabolic activation, OECD guideline no.471
[17] = test system: CSCs from MDA-MB-231 and BT-549 cells; experiment: Extreme limiting dilution assay; type: cell-based, Human; settings: 10 days
Procedure, shortened: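 ALDH+ CSCs were sorted by ALDEFLUOR flow cytometry and grown in supplemented MammoCult. They were seeded at 100, 50, 20, 10, 5 and 1 cells/well on ultra-low attachment plates with vehicle or test compound. After 10 days, wells with spheres were scored at each density, and stem cell frequency was estimated by ELDA analysis.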

C#CC(F)(F)[C@]1(O)CC[C@H]2[C@@H]3CCC4=CC(=O)CCC4=C3[C@@H](c3ccc(C4CC4)cc3)C[C@@]21C [EC330]
IC50 [1]: 0.0798 µM

C#CC(F)(F)[C@]1(O)CC[C@H]2[C@@H]3CCC4=CC(=O)CCC4=C3[C@@H](c3ccc(-c4c(C)cc(C)cc4C)cc3)C[C@@]21C [EC359]
caspase 3/7 activity [2]: significantly increased | CYP 2D6 inhibition (CYP 2D6): inhibits 2D6 | plasma protein binding [3]: high | viability of ALDH+ and ALDH− cells [4]: similarly inhibited | body weights of mice [5]: remained unchanged | proliferating cells (Ki-67 positive cells) in tumors [5]: fewer proliferating cells | tumor progression (tumor volume) [5]: significantly reduced | activation of STAT3 target genes in tumors ([5]; RT-qPCR): significant decrease | Metabolic stability [6]: moderate | plasma stability [7]: moderate | affinity to GR (GR): lack of affinity | IC50 [8]: 0.01 to 0.05 µM | AUC0-inf ([9]; IV 5 mg/kg): 15573.91 ng·h/mL | AUC0-last ([9]; IV 5 mg/kg): 15544.36 ng·h/mL | T½ ([9]; IV 5 mg/kg): 3.86 h | mean C0 ([9]; IV 5 mg/kg): 74669.11 ng/mL | AUC0-inf ([9]; oral 10 mg/kg): 3876.82 ng·h/mL | AUC0-last ([9]; oral 10 mg/kg): 3792.26 ng·h/mL | Tmax ([9]; oral 10 mg/kg): 2.67 h | mean Cmax ([9]; oral 10 mg/kg): 919.50 ng/mL | inhibitory activity in cell viability assay (BT-549 cells): significant inhibitory activity on par with EC330 | LIF stimulated STAT3 reporter activity [10]: inhibited | OSM, CNTF and CTF1 mediated STAT3 activity [10]: blocked | binding to LIF (Recombinant human LIF): binding to LIFR, but not LIF | colony formation ability [11]: significantly reduced | STAT3 activation by OSM and CNTF (phosphorylation) ([12]; BT-549, EC359 100 nM 1 h, then OSM or CNTF 10 ng, 10 min): reduced | LIF activation of STAT3 (phosphorylation) ([12]; EC359 100 nM 1 h, then LIF 10 min, BT-549 and MDA-MB-231): substantially reduced | Annexin V positive cells [13]: significantly increased | bioavailability (PK) [14]: Good bioavailability | body weight (TNBC PDX tumors): did not affected | proliferating cells (Ki-67) in PDX tumors (TNBC PDX tumors): fewer proliferating cells | tumor progression (tumor volume) (TNBC PDX tumors): significantly reduced | invasion potential [15]: significantly reduced | mutagenicity (Ames test) [16]: non-mutagenic | self renewal of CSCs [17]: significantly reduced

Reference: paper PMC6677593 (Molecular cancer therapeutics, 2019)
